HePTP inhibitor: blocks human HePTP tyrosine phosphatase; recombinant HePTP phosphatase activity, OD absorbance; inhibition, % at 20 µM; P35236; 0.64% of 110,000 active; AID 521; in the data active means inhibition above about 50%
Target sequence (P35236 whole entry, looked up): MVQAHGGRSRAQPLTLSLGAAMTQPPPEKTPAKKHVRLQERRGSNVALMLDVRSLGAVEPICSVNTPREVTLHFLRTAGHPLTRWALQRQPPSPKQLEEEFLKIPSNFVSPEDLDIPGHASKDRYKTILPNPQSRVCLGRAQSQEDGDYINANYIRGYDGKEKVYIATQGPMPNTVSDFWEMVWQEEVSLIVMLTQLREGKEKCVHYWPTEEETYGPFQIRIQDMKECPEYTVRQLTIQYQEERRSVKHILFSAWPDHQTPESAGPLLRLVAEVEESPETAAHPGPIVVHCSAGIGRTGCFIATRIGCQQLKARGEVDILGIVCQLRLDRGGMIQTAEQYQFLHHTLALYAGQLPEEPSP
Ecoli tolC: E. coli tolC mutant growth inhibition. E. coli BW25113 tolC mutant growth, OD615. 2.2% of 65,000 active. growth inhibition, % at 10 µM (by protocol);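 active means growth inhibition at or above a cutoff equal to the mean over every tested compound plus 3 SD, cut at about 60% in these data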;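 further: growth measured after 20 h incubation at 37 °C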
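System: E. coli ΔtolC::kan strain BW25113; Buffer or medium: LB broth supplemented with 50 µg/mL kanamycin; Compound: 10 µM final, single dose; Incubation: bacterial growth with compound for 20 h at 37 °C; Signal: A615 absorbance measurement; Evaluation: growth inhibition in percent.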
Ecoli WT expand: blocks growth of wild type E. coli BW25113; OD600 absorbance; growth inhibition, % at 100 µM; 0.15% of 98,000 active;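 active means growth inhibition above about 50% at one test dose, limit read from the data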;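 further: growth measured after 20 h incubation at 37 °C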
AP complement: orthogonal test for alternative complement pathway inhibitors | 0.08% of 62,000 active | inhibition, % at 5 µM | Human serum alternative complement pathway, LPS-coated ELISA, C3 deposition; tested in compound mixtures;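 active means inhibition above 30% in each of the two pooled mixtures holding the compound, so the lower value exceeds 30%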
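Assay system: Human serum alternative complement pathway, C3 deposition on LPS-coated wells | Incubation: 1 h serum-compound exposure at 37 °C | Doses: 5 µM per compound in ten-compound mixtures | Read-out: Percent inhibition | Technique: ELISA with HRP anti-human C3 antibody, TMB substrate, absorbance 450 nm | Replication: Two pool placements per compound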
PLAP activator: human PLAP activation; P05187; purified PLAP enzyme, luminescent substrate read-out; active compounds read high; activation fold at 20 µM; 1.2% of 96,000 active; AID 696; in the data active means activation fold above about 2
A number is an active result; . = inactive; / = not tested or not shown. The list is not random: actives were taken first. Their share in the collection is about 2.3%.

SMILES | HePTP inhibitor | Ecoli tolC | Ecoli WT expand | AP complement | PLAP activator
CC(C)c1ccc(N2C(=O)NC(=O)/C(=C/c3ccc(I)o3)C2=O)cc1 | . | / | / | / | /
Oc1c(C(c2ccccc2)N2CCc3ccccc3C2)sc2ncnn12 (centres undefined) | . | . | . | . | /
C=CCN1C(=O)/C(=C/c2cc([N+](=O)[O-])ccc2OC)SC1=S | . | / | / | / | /
COc1ccc2[nH]c3c(=O)n(CCCCC(=O)NCCN4CCCC4)c(=S)[nH]c3c2c1 | . | 61 | . | . | .
CC(=O)OCC1=C(C(=O)O)N2C(=O)[C@@H](NC(=O)Cc3cccs3)[C@H]2SC1 | / | 100.0 | / | . | /
CCOC(=O)c1ccccc1NC(=O)CSc1nnnn1C1CCCCC1 | . | 72.2 | . | . | .
CCOc1cccc(=[O+]CC)c2c(C)oc(C)c12 | 102 | / | / | / | /
Cc1cccc(OCC(O)CN2C(=O)NC(C)(C)C2=O)c1 (centres undefined) | 103.6 | / | / | / | /
CC(C)(C)C(=O)Cn1c(=N)n(Cc2ccccc2Cl)c2ccccc21 | / | / | . | / | .
COc1ccc(CCNC(=O)C2CCN(Cc3nc(-c4ccccc4C)oc3C)CC2)cc1OC | . | . | . | . | 2.1
Cc1nnc(SCC(=O)Nc2nc3c(s2)CC(C)CC3)s1 (centres undefined) | . | . | . | . | .
COc1ccc(NC(=O)C2CC2)c(OC)c1 | . | / | / | / | /
O=C1N=c2ccccc2=C1c1sc(Nc2ccc(O)cc2)nc1O | 104 | / | / | / | /
Cn1c(SCc2nc3ccccc3[nH]2)nnc1-c1cccs1 | . | . | . | . | .
O=C(NCCOc1ccc(Cl)cc1)C(O)(c1ccc(Cl)cc1)c1ccc(Cl)cc1 | . | / | / | / | /
Cc1ccc(S(=O)(=O)N(CCc2ccccc2)CC(=O)Nc2ccc(Cl)cc2Cl)cc1 | . | / | / | / | /
Cc1nn(Cc2ccccc2)c(C)c1C(=O)OCC(=O)c1cc(C)n(C2CC2)c1C | . | 65 | . | . | .
Cn1cc(C(=O)N/N=C/c2ccccc2)ccc1=O | . | / | / | / | /
CCOc1cc(C(=O)Nc2ncccc2Cl)cc(OCC)c1OCC | . | / | / | / | /
Cc1cc(SCC#N)n2nc(C)c(-c3ccccc3)c2n1 | . | 61 | . | . | .
Cc1onc(-c2c(Cl)cccc2Cl)c1C(=O)N1CCCc2ccccc21 | / | / | . | / | .
O=C(c1cc2nc(-c3ccco3)cc(C(F)(F)F)n2n1)N1CCN(Cc2ccccc2)CC1 | / | / | . | / | .
O=C1/C(=C/c2cn(-c3ccccc3)nc2-c2ccco2)SC(=S)N1C1CCS(=O)(=O)C1 (centres undefined) | 66 | / | / | / | /
COc1cc(NC(=O)c2ccc(Cl)cc2)c(Cl)cc1NC(=O)c1cccs1 | . | / | / | / | /
CC(C)(C)C1(C)OC(O)(C(Cl)(Cl)Cl)CC1=O (centres undefined) | 102.9 | / | / | / | /
SMILES | HePTP inhibitor | Ecoli tolC | Ecoli WT expand | AP complement | PLAP activator
C=CCn1c(SCC(=O)Nc2ccc3c(c2)OCO3)nnc1-c1ccccc1 | . | . | . | . | .
CCc1cccc(NC(=O)CSCc2cc(=O)[nH][nH]2)c1 | / | / | . | / | 2.5
CCOC(=O)c1cnc(-n2nc(C)cc2C)nc1Nc1ccc(C)cc1 | / | / | . | / | .
COC(=O)C1=C(C)N=c2s/c(=C/c3cccc([N+](=O)[O-])c3)c(=O)n2C1c1ccc(OC(C)=O)cc1 (centres undefined) | . | / | / | / | /
COc1cc2nc(NCC3CCCO3)n3nc(-c4cccnc4)nc3c2cc1OC (centres undefined) | . | . | . | . | 2
CCOc1cc(C(c2c(C)[nH][nH]c2=O)c2c(C)[nH][nH]c2=O)ccc1OS(=O)(=O)c1ccccc1 | / | / | . | / | 2.6
COc1cc2c(C(=O)NCc3ccc4c(c3)OCO4)cn(CC(C)C)c(=O)c2cc1OC | . | . | . | . | .
O=C(Nc1ccc(N2CCOCC2)c(Cl)c1)c1ccc([N+](=O)[O-])cc1Cl | . | / | / | / | /
Cc1ccc(C)c(N2CCN(C(=O)c3ccc(NS(=O)(=O)c4c(C)noc4C)cc3)CC2)c1 | . | 80 | . | . | .
CCOC(=O)c1cccc(NC(=O)COc2ccccc2)c1 | . | / | / | / | /
C/C(=N\NC(=O)c1ccccc1O)C1C(=O)c2ccccc2C1=O | / | / | . | / | 2.1
CC(C)(C)c1ccc(OCC(=O)Nc2sc3c(c2C(N)=O)CCCC3)cc1 | . | / | / | / | /
CCc1nc(NC(C)C)c2oc3ccccc3c2n1 | . | . | . | . | /
O=C(O)/C=C/C(=O)OCCCCCCOC(=O)/C=C/C(=O)OCCCCCCO | . | / | / | / | /
CCCCN(C)S(=O)(=O)c1ccc(C(=O)Nc2nnc(-c3cccs3)o2)cc1 | . | 100.0 | . | . | .
Cc1sc2nc(CN(Cc3cccs3)C(=O)NC3CCCCC3)[nH]c(=O)c2c1C | . | 89 | . | . | .
Fc1ccc(Br)cc1C1C=C(c2ccc(Br)s2)Nc2ncnn21 (centres undefined) | . | 69 | . | . | .
CCCN(CCC)S(=O)(=O)c1ccc(C(=O)Nc2nnc(CSC)o2)cc1 | . | 98.8 | . | . | .
COc1ccc(NC(=O)N2CCCC(c3nc(-c4ccc(C(C)C)cc4)no3)C2)cc1 (centres undefined) | . | 61.6 | . | . | .
NC1=NC(c2cn(-c3ccccc3)nc2-c2cccs2)n2c(nc3ccccc32)N1 (centres undefined) | . | 100 | . | . | .
CC1=CC(C)C(COC(=O)Nc2ccccc2)C(C)C1 (centres undefined) | . | / | / | / | /
O=C(c1ccncc1)N1CCN(Cc2ccc(F)cc2)CC1 | . | / | / | / | /
Cc1cc(C(O)(C(F)(F)F)C(F)(F)F)cc(C)c1N | . | / | / | / | /
Clc1ccc2[nH]c3c(c2c1)CCc1cn[nH]c1-3 | . | 100.0 | 78.0 | . | .
CC1=NN(c2ccc(Cl)c(C(=O)O)c2)C(=O)/C1=C\c1ccco1 | 73 | / | / | / | /
SMILES | HePTP inhibitor | Ecoli tolC | Ecoli WT expand | AP complement | PLAP activator
c1ccc2c3c([nH]c2c1)-c1[nH]ncc1CC3 | . | . | . | . | .
O=C1CS/C(=N\N=C\c2cn(Cc3ccc(Cl)cc3Cl)c3ccccc23)N1 | 66 | / | / | / | /
O=c1[nH]ncc2c3ccccc3n(Cc3ccccc3)c12 | . | . | . | . | .
CC(C)(C)C(=O)Cn1c(=N)n(Cc2ccccc2)c2ccccc21 | . | 100 | . | . | /
CCOc1ccc(-c2nn(-c3ccccc3)cc2/C=C2\SC(=S)N(C3CCS(=O)(=O)C3)C2=O)cc1 (centres undefined) | / | / | . | / | .
CNC(=S)NNC(=O)CCn1nc(C)c(Br)c1C | / | / | . | / | 2.1
COCCOC(=O)c1ccc(NS(=O)(=O)c2ccc(Cl)cc2)cc1 | . | / | / | / | /
CCn1c(Cn2nnc(-c3ccccc3)n2)nnc1SCc1ccc(Cl)c(Cl)c1 | . | 73.3 | . | . | .
CCn1c(SCc2nc3sc(C(=O)O)c(C)c3c(=O)[nH]2)nc2ccccc21 | / | / | . | / | 2.3
COc1cc(NC(=O)c2cc(CC(C)C)on2)c(OC)cc1Cl | . | 67.9 | . | . | .
CCCCCn1c(-c2ccco2)nc2nc3ccccc3nc21 | . | 77 | . | . | .
O=c1ccn(Cc2ccccc2)c(=O)n1Cc1ccccc1 | . | . | . | . | .
COc1cc(/C=C2\SC(=S)N(Cc3ccco3)C2=O)ccc1O | . | / | / | / | /
COc1ccc(N2C(=O)NC(=O)/C(=C/c3cc4c(cc3Br)OCO4)C2=O)cc1 | . | / | / | / | /
COc1cc(/C=N/NS(=O)(=O)c2ccc(Cl)cc2)cc(OC)c1OC | . | / | / | / | /
CN(C(=O)CSc1nnc(Nc2ccccc2)s1)c1c(N)n(Cc2ccccc2)c(=O)[nH]c1=O | / | / | . | / | 2.1
O=C(Cc1ccccc1)Nc1ccc(C(=O)OC2CCCCC2)cc1 | . | / | / | / | /
